# Assay results as given in article PMC3172397 (Journal of colloid and interface science, 2011).
# pKd: −log10 of the molar value.
# Key:
# Test in all cases: intrinsic Trp fluorescence titration, Scatchard analysis
# Type in all cases: binding
# [1] = target: α-chymotrypsinogen A (aCHY) (Bos taurus, UniProt P00766)
# How it was run: (§1)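 Trp fluorescence read with 295 nm excitation and 335–360 nm emission. Fraction bound was taken from intensity relative to unbound and saturated protein. K was taken from the slope of linear Scatchard (ν/c vs ν) segments.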
# [2] = target: Bovine Serum albumin (BSA) (Bos taurus, UniProt P02769)
# How it was run: as §1
# ovalbumin (OVA) = target: T1, ovalbumin (OVA) (Gallus gallus, UniProt P01012)
# T1 sequence (P01012 2-386): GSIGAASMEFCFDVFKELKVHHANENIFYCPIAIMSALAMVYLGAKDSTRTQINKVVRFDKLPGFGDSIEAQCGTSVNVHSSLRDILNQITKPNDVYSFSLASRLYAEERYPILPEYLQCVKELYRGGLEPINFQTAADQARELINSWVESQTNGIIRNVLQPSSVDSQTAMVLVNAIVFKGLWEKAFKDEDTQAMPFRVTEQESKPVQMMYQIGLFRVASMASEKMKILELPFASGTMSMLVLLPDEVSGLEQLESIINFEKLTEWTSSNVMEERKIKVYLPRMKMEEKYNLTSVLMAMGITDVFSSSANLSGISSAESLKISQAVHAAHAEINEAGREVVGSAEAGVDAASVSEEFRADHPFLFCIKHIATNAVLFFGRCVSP
# How it was run: as §1
# Sequence of Bovine Serum albumin (BSA) (P02769 25-607): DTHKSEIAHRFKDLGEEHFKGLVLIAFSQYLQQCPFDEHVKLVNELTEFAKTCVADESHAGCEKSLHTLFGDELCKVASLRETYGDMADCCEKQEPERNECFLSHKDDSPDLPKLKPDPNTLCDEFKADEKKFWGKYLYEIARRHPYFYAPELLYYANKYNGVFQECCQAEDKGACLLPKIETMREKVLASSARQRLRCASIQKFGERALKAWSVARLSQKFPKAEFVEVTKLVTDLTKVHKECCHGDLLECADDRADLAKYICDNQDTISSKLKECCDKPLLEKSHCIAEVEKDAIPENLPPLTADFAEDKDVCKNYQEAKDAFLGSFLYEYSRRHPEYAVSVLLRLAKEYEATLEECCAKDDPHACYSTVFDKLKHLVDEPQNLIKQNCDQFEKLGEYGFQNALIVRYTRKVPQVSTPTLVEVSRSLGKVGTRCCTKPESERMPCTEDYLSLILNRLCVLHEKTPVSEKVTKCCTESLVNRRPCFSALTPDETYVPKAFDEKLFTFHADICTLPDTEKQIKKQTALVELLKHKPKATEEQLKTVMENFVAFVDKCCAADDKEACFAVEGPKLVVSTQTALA
pKd [1],pKd [2],pKd (ovalbumin (OVA)),SMILES
3.30,,,C=CCCCCCCCCCOS(=O)(=O)O [SUS]
3.34,4.65,4.93,CCCCCCCCCCCCOS(=O)(=O)O [SDS]
